Sequences and labels used below:
B1: tRNA (parent)
chain: CUCUCGGUAGCCAAGUUGGUUUAAGGCGCAAGACUUUAAUUUAUCACUACGAAAUCUUGAGAUCGGGCGUUCGACUCGCCCCCGGGAGAUUUUUUCCUCGAGCAA

This sample holds only a part of the variants without activity. Some results are limits rather than exact numbers.

In the series the parent is B1. Description: nonsense suppression (GFP-seq) (ratio to wild type); higher = more function; SUP4oc tRNA, yeast GFP reporter sort-seq. Summed up:
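Yeast carrying genome-integrated SUP4oc tRNA variants from a library with ~3% random mutations were grown in raffinose/galactose medium with 80 mg/L adenine. Each strain also carried a galactose-driven GFP ochre reporter and RFP. Cells were sorted into GFP/RFP bins, and each bin was Illumina-sequenced (phred ≥30). Nonsense suppression (GFPSEQ) is the bin median GFP/RFP, weighted by each variant's estimated cell share per bin, relative to wild-type SUP4oc; variants needed ≥100 reads and ≥30 cells.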
For the variant CUCUCGGUAGCCAAGAUGGUUUAAGGCGCAAGACUUUAAUUUAUCACUACGAAAUCUUGAGAUCGGGCGUUCAACUCGCCCCCGGGAGAUUUUUUCCUCGAGCAA, the nonsense suppression amounted to 0.63. Turning to CUCUCGGUAGCCAAGCUGGUUCAAGGCGCAAGACUUUAAUUUAUCACUACGAAAUCUUGACAUCGGGCGUUCGACUCGCCCCCGGGAGAUUUUUUCCUCGAGCAA, the nonsense suppression turned out to be 0.207.

With CUCUCGGUAGCCAAGAUGGUUCAAGGCGCAAGACUUUAAUUUAUCACUACGAAAUCUUGAGAUCGGGCGUUCGACUCGCCCCCGGGAGAUUUUUUCCUCGAGCAA, the nonsense suppression was found to be 1.08. As for CUCUCGGUAGCCAAGAUGCUUUAAGGCGCAAGACUUUAAUUUAUCACUACGAAAUCUUGAGAUCGGGCGGUGGACUCGCCCCCGGGAGAUUUUUUCCUCGAGCAA, the nonsense suppression was at most 0.026. In the case of CUCUCGGUAGCCAAGAGGGUUUAAGGCGCAAGACUUUAAUUUAUCACUACGAAAUCUUGAGAUCGGGCGUUCGACUCGCCCCCGGGAGAUUUUUUCCUCGAGCAA, the nonsense suppression was found to be 1.16. Consider CUCUCGGUAGCCAAGCUGGUUUAAGGCGCAAGACUUUAAUUUAUCACUACGAAAUCUUGAGAUCGGGAGUUCGACUCGCCCCCGGGAUAUUUUUUCCUCGAGCAA, for which the nonsense suppression is at most 0.026. CUCUCGGUAGCCAAGAUGGUUUAAGGCGCAAGACUUUAAUUUAUCACUACGAAAUCUUGAGAUCGGGCGUUCGACCCGCCCCCGGGAGAUUUUUUCCUCGAGCAA: the nonsense suppression was determined as 1.19.

With CUCUCGGUAGCCAAGCUGGUUUAAGGCGCAAGACUUUAAUUUAUCACUACGAAAUCUUGAGAUCGGGUGUUCGACUCGCCCCCGGGAGAUUUUUUCCUCGAGCAA, the nonsense suppression is 1.03. For CUCUCGGUAGCCAAGCUGGUUUAAGGCGCAAAACUUUAAUUUAUCACUACGAAAUCUUAAGAUCGGGCGUUCGACUCGCCCGCGGGAGAUUUUUUCCUCGAGCAA, the nonsense suppression was at most 0.026. As for CUCUCGGUAGCCAAGAUGGUUUAAGGCGCAAGACUUUAAUUUAUCACUACGAAAUCUUGAGAUCAAGCGUUCGACUCGCCCCCGGGAGAUUUUUUCCUCGAGCAA, the nonsense suppression is at most 0.026. Regarding CUCUCGGUAGCCAAGCUGGUUUGAGGCUCAAGACUUUAAUUUAUCACUACGAAAUCUUGAGAUCGGGCGUUCGACUCGCCCCCGGGAGAUUUUUUCCUCGAGCAA, the nonsense suppression is at most 0.026. For the variant CUCUCGGUAGCCAAGCUGGUUUAAGGCGCGAGACUUUAAUUUAUCACUACGAAAUCUUGAGAUCGGGCGUUCGACUCGCCCCCGGGAGAUUUUUUCCUCGAGCAA, the nonsense suppression stood at 1.17. As to CUCUCGGUAGCCAAGCUGGUUUAAGGCGCAAGACUUUAAUUUAUCACUACGAACUCUUGAGAUCGGGCGUUCGACUCGCCCCCGGGAGAUUUUUUCCUCGAGCAA, the nonsense suppression stood at 1.22.

As to CUCUCGGUAGCCAAGGUGGUUUAAGGCGCAAGACUUUAAUUUAUCACUACGAAAUCUUGAGAUCGGGCGUUCGACUCGCCCCCGGGAGAUUUUUUCCUCGAGCAA, the nonsense suppression is 1. As for CUCUCGGUAGCCAAGCUGGUUUAAGGCGCAAGACUUUAAUUUAUCACUACGAAAUCUUGAGAUCGGGCGUUCGACUCGCCCCCGGGAGAUUUUUUCCUCGAGCAA, the nonsense suppression was 0.862. The same measure for CUCUCGGUAGCCAAGCUGGUUUAAGGCGCAAGACUUUAAUUUAUCACUACGAAAUCUUGAGAUCGGGCGUUCGACUCGCCUCCGGGAGAUUUUUUCCUCGAGCAA: 1.16; for CUCUCGGUAGCCAAGCUGGUUUAAGGCGCAAGACUUUAAUUUAUCACUACGAAAUCUUGAGAUCGGGCGUUCGACUCGCCGCCGGGAGAUUUUUUCCUCGAGCAA: at most 0.026; for CUCUCGGUAGCCAAGAUGGUUUAAGGCGCAAGACUUUAAUUUAUCACUACGAAAUCUUGAGAUCGGGCGUUCGACUCGCCCCCGAGAGAUUUUUUCCUCGAGCAA: 1.03. In the case of CUCUCGGUAGCCAAGCUGGUUUAAGGCGCAAGACUUUAAUUUAUCACUACGAAAUCUUGAGAUCGGGCGUUCGACUCGCCCACGAGAGAUUUUUUCCUCGAGCAA, the nonsense suppression is at most 0.026. CUCUCGGUAGCCAAGCUGGUUUAAGGCGCAGGACUUUAAUUUAUCACUACGAAAUCCUGAGAUCGGGCGUUCGACUCGCCCCCGGGAGAUUUUUUCCUCGAGCAA: the nonsense suppression stood at 0.922. Regarding CUCUCGGUAGCCAAGCGGGUUUAAGGCGCAAGACUUUAAUUUAUCACUACGAAAUCUUGAGAUCGGGCGUUCGACUCGCCCCCGGGAGAUUUUUUCCUCGAGCAA, the nonsense suppression came out at 1.07. The same measure for CUCUCGGUAGCCAAGCUGGUGUAAGGCGCAGCACUUUAAUUUAUCACUACGAAAUCUUGAGAUCGGGCAUCCGAAUCGCCCCCGGAAGAUUUUUUCCUCGAGCAA: at most 0.026; for CUCUCGGUAGCCAAGCUGGUUUAAGGCGUAAGACUUUAAUUUAUCACUACGAAAUCUUGAGAUCGGGCGUUCGACUCGCCCCCGGGAGAUUUUUUCCUCGAGCAA: 1.11; for CUCUCGGUAGCCAAGCUGGUUUAAGGCGCAGGACUUUAAUUUAUCACUACGAAAUCUUGAGAUCGGGCGUUCGACUCGCCCCCGGGAGAUUUUUUCCUCGAGCAA: 1.07.

Take CUCUCGGUAGCCAAGAUGGUGUAAGGCGCAAGACUUUAAUUUAUCACUACGAAAUCUUGAGAUCGGGCGUUCGACUCGCCCCCGGGAGAUUUUUUCCUCGAGCAA: the nonsense suppression was 0.752. In the case of CUCUCGGUAGCCAAGCUGGUAGAAGGCGCAAGACUUUAAUUUAUCACUACGAAAUCUUGAGAUCGGGCGUUCGACUCGCCCCCGGGAGAUUUUUUCCUCGAGCAA, the nonsense suppression was found to be 0.861. CUCUCGGUAGCCAAGCCAGUUUAAGGCGCAAGACUUUAAUUUAUCACUACGAAAUCUUGAGAUCGGACGUUCGACUCGCCCCCGGGAGAUUUUUUCCUCGAGCAA: the nonsense suppression was at most 0.026.

CUCUCGGUAGCCAAGCUGGUUUAAGGCGCAAGACUUUAAUUUAUCACUACGAAAUCUUGAGAUCGGGCGUUCGACUCGCCCCUGGGAGAUUUUUUCCUCGAGCAA: the nonsense suppression was 0.5.

Take CUCUCGGUAGCCAAGGUGGUUUGAGGCGCAAGACUUUAAUUUAUCACUACGAAAUCUUGAGAUCGGGCGUUCGACUCGCCCCCGGGAGAUUUUUUCCUCGAGCAA: the nonsense suppression came out at 0.129. CUCUCGGUAGCCAAGCUGGUCUAAGGCGCAUGACUUUAAUUUAUCACUACGAAAUCUUGAGAUCGGGCGUUCGACUCGCCCCCGGGAGAUUUUUUCCUCGAGCAA: the nonsense suppression is 0.204. As for CUCUCGGUAGCCAAGCUGGUUUAAGGUGCAAGACUUUAAUUUAUCACUACGAAAUCUUGAGAUCGGGCGUUCGACUCGCCCCCGGGAGAUUUUUUCCUCGAGCAA, the figure is 0.137; as for CUCUCGGUAGCCAAGAUGGUUUAAGGCGCAAGACUUUAAUUUAUCACUACGAAAUCUUGAAAUCGGGCGUUCGACUCGCCCCCGGGAGAUUUUUUCCUCGAGCAA, 0.819; as for CUCUCGGUAGCCAAGCUGGUUUAAGGCGCAAGACUUUAAUUUAUCACUACGAAACCUUGAGAUCGGGCGUUCGACUCGCCCCCGGGAGAUUUUUUCCUCGAGCAA, 0.769. As for CUCUCGGUAGCCAAGCUGGUUUAAGGCGCAAGACUUUAAUUUAUCACUACGAAAUCUUGAAAACGGGCGUUCGACUCGCCCCCGGGAGAUUUUUUCCUCGAGCAA, the figure is 0.186. As to CUCUCGGUAGCCAAGCUGGUCUAAGGCGCAAGACUUUAAUUUAUCACUACGAAAUCUUGAGAUCGGGCGUUCGACUCGCCCCCGGGAGAUUUUUUCCUCGAGCAA, the nonsense suppression came out at 1.03. As for CUCUCGGUAGCCAAGCUGGUUUAAGGCGCAAGACUUUAAUUUAUCACUACGAAAUCUUGAUAUCGGGCGUUCAACUCGCCCCCGGGAGAUUUUUUCCUCGAGCAA, the figure is 0.438. On to CUCUCGGUAGCCAAGAUGGCUUAAGGCGCAAGACUUUAAUUUAUCACUACGAAAUCUUGAGAUCGGGCGUUCGACUCGCCCCCGGGAGAUUUUUUCCUCGAGCAA, for which the nonsense suppression worked out at 0.193. As to CUCUCGGUAGCCAAGAUGGGUUAAGGCGCAAGACUUUAAUUUAUCACUACGAAAUCUUGAGAUCGGGCGUUCGACUCGCCCCCGGGAGAUUUUUUCCUCGAGCAA, the nonsense suppression worked out at 1.11. As to CUCUCGGUAGCCAAGCUGGUUUAAGGCGCAAGACUUUAAUUUAUCACUACGAAAUCUUGAGAUCGGGCGUUCGACUCGCCCGCGGGAGAUUUUUUCCUCGAGCAA, the nonsense suppression is at most 0.026.

On to CUCUCGGUAGCCAAGCUGGUUUAAGGCGCAAGACUUUAAUUUAUCACUACGAAAUCUUGAGAUCGGGCGUUCAACUCGCCCCCGGGAGAUUUUUUCCUCGAGCAA, for which the nonsense suppression came out at 1.22. The same measure for CUCUCGGUAGCCAAGGUGGUUUAUGGCGCAAGACUUUAAUUUAUCACUACGAAAUCUUGAGAUCGGGCGUUCGACUCGCCCCCGGGAGAUUUUUUCCUCGAGCAA: 0.221; for CUCUCGGUAGCCAAGCUGGUUUAAGGCGCAAGACUUUAAUUUAUCACUACGAAAUCUUGAGAUCGGGCGUUCGACACGCCCCCGGGAGUUUUUUUCCUCGAGCAA: at most 0.026. The same measure for CUCUCGGUAGCCAAGAUGGUUUAAGGCGCAAGACUUUAAUUUAUCACUACGAAAUCUUGAGAUCGGGCGUGCGAGUCGCCCCCGGGAGAUUUUUUCCUCGAGCAA: at most 0.026. On to CUCUCGGUAGCCAAGAUGGUUUAAGGCGCAAGACUUUAAUUUAUCACUACGAAAUCUUGAGAUCGGGCGUUCGACUCUCCCCCGGGAGAUUUUUUCCUCGAGCAA, for which the nonsense suppression came to 0.188. Regarding CUCUCGGUAGCCAAGCUGGUUUAAGGCGCAAGACUUUAAUUUAUCACUACGAAAUCUUGAGAUCGGGCGUUCGACUCACCCCCGGGAGAUUUUUUCCUCGAGCAA, the nonsense suppression was 0.837. In the case of CUCUCGGUAGCCAAGCUGGUUUAAGGCGCAAGACUUUAAUUUAUCACUACGAAAUCUUGAGAUCGGGCGUUCGACUCUCCCCCGGGAGAUUUUUUCCUCGAGCAA, the nonsense suppression came to 0.454. As for CUCUCGGUAGCCAAGCUGGUUUAAGGCGCAAGACUUUAAUUUAUCACUACGAAAUCUUGAGAUCGGGCGUUCGACUCGCCCCGGGAGGAUUUUUUCCUCGAGCAA, the figure is at most 0.026. Consider CUCUCGGUAGCCAAGCUGGUUUAAGGCGCAAGACUUUAAUUUAUCACUACGAAAUCUUGGGAUCGGGCGUUCGACUCGCCCCCGGCAGAUUUUUUCCUCGAGCAA, for which the nonsense suppression is at most 0.026. As to CUCUCGGUAGCCAAGAUGGUUGAAGGCGCAAGACUUUAAUUUAUCACUACGAAAUCUUGAGAUCGGGCGUUCGACUCGUCCCCGGGAGAUUUUUUCCUCGAGCAA, the nonsense suppression was determined as 0.208. Take CUCUCGGUAGCCAAGCUGGUUUAAGGCGCAAGACUUUAAUUUAUCACUACGAAAUCUUGAGACCGGGCGUUCGACUCGUCCCCGGGAGAUUUUUUCCUCGAGCAA: the nonsense suppression is 0.0784. In the case of CUCUCGGUAGCCAAGAUGGUUUAAGGCGCAAGACUUUAAUUUAUCACUACGAAAUCUUAAGAUCGGGCGUUCGACUCGCCCCCGGGAGAUUUUUUCCUCGAGCAA, the nonsense suppression is 0.32. CUCUCGGUAGCCAAGCUGGUUUAAGGCACAAGACUUUAAUUUAUCACUACGAAAUCUUGAGAUCGGGCGUUCGACUCGCCCCCGGGAGAUUUUUUCCUCGAGCAA: the nonsense suppression worked out at 1.06. Take CUCUCGGUAGCCAAGCUGGUUUAAGGCGCAAGACUUUAAUUUAUCACUACGAAAUCUUGAGACCGGGCGUUCGACUCGCCCCCGGGAGAUUUUUUCCUCGAGCAA: the nonsense suppression amounted to 1.11.

Consider CUCUCGGUAGCCAAGAUGGUUUAAGGCACAAGACUUUAAUUUAUCACUACGAAAUCUUGAGAUCGGGCGUUCGACUCGCCCCCGGGAGAUUUUUUCCUCGAGCAA, for which the nonsense suppression turned out to be 1.11.

(Values after the RNAGym collection of RNA variant scans (doi:10.1101/gad.245936.114).)
